# Measurements published in ChEMBL document CHEMBL5058577, “EUbOPEN Chemogenomics Library 2 (Multiplex)” (2022).
# Tested on: Fibroblast
# Assay: Multiplex assay against human fibroblast
# Type: toxicity, cell-based
# Summary of the method: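 Per cents of healthy-nucleus cells form the tubulin, mitochondrial-mass and membrane-permeability phenotype values. Live cells were stained at seeding with Hoechst33342, BioTracker Green Microtubule Cytoskeleton Dye, MitoTracker Red and Annexin V Alexa Fluor 680. After compound addition they were imaged on a CQ1 microscope at 37°C and 5% CO2, and CellPathfinder machine-learning gating split them into Hoechst high-intensity objects or normal cells, normal cells into healthy, pyknosed or fragmented nuclei, and pyknosed cells into mitotic or apoptotic.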
# [1] = 12 h, 1 µM, compound concentration 1 uM, replicate 1
# [2] = 12 h, 1 µM, compound concentration 1 uM, replicate 2
# [3] = 12 h, 10 µM, compound concentration 10 uM, replicate 1
# [4] = 12 h, 10 µM, compound concentration 10 uM, replicate 2
# [5] = 24 h, 1 µM, compound concentration 1 uM, replicate 1
# [6] = 24 h, 1 µM, compound concentration 1 uM, replicate 2
# [7] = 24 h, 10 µM, compound concentration 10 uM, replicate 1
# [8] = 24 h, 10 µM, compound concentration 10 uM, replicate 2
# [9] = 48 h, 1 µM, compound concentration 1 uM, replicate 1
# [10] = 48 h, 1 µM, compound concentration 1 uM, replicate 2
# [11] = 48 h, 10 µM, compound concentration 10 uM, replicate 1
# [12] = 48 h, 10 µM, compound concentration 10 uM, replicate 2
structure (smiles),measurement,setting,value
N#Cc1c(N)nc(SCc2csc(-c3ccc(Cl)cc3)n2)c(C#N)c1-c1ccc(OCCO)cc1 [CAPADENOSON],Population Apoptotic (%),[1],43%
same,Population Fragmented Nuclei (%),[1],8%
same,Population Healthy Nuclei (%),[1],80%
same,Population Hoechst High Intensity Objects (%),[1],2%
same,Population Membrane Permeable-Phenotype (%),[1],0%
same,Population Mitochondria Different-Phenotype (%),[1],10%
same,Population Mitotic Cells (%),[1],56%
same,Population Normal (%),[1],97%
same,Population Pyknosed Nuclei (%),[1],11%
same,Population Tubulin-Different-Phenotype (%),[1],38%
same,Total Cell Count,[1],139
same,Population Apoptotic (%),[2],27%
same,Population Fragmented Nuclei (%),[2],30%
same,Population Healthy Nuclei (%),[2],43%
same,Population Hoechst High Intensity Objects (%),[2],1%
same,Population Membrane Permeable-Phenotype (%),[2],5%
same,Population Mitochondria Different-Phenotype (%),[2],11%
same,Population Mitotic Cells (%),[2],72%
same,Population Normal (%),[2],98%
same,Population Pyknosed Nuclei (%),[2],25%
same,Population Tubulin-Different-Phenotype (%),[2],55%
same,Total Cell Count,[2],157
same,Population Apoptotic (%),[3],31%
same,Population Fragmented Nuclei (%),[3],23%
same,Population Healthy Nuclei (%),[3],50%
same,Population Hoechst High Intensity Objects (%),[3],1%
same,Population Membrane Permeable-Phenotype (%),[3],0%
same,Population Mitochondria Different-Phenotype (%),[3],10%
same,Population Mitotic Cells (%),[3],68%
same,Population Normal (%),[3],98%
same,Population Pyknosed Nuclei (%),[3],25%
same,Population Tubulin-Different-Phenotype (%),[3],80%
same,Total Cell Count,[3],172
same,Population Apoptotic (%),[4],41%
same,Population Fragmented Nuclei (%),[4],41%
same,Population Healthy Nuclei (%),[4],29%
same,Population Hoechst High Intensity Objects (%),[4],8%
same,Population Membrane Permeable-Phenotype (%),[4],20%
same,Population Mitochondria Different-Phenotype (%),[4],14%
same,Population Mitotic Cells (%),[4],58%
same,Population Normal (%),[4],91%
same,Population Pyknosed Nuclei (%),[4],29%
same,Population Tubulin-Different-Phenotype (%),[4],97%
same,Total Cell Count,[4],128
same,Population Apoptotic (%),[5],72%
same,Population Fragmented Nuclei (%),[5],11%
same,Population Healthy Nuclei (%),[5],80%
same,Population Hoechst High Intensity Objects (%),[5],1%
same,Population Membrane Permeable-Phenotype (%),[5],0%
same,Population Mitochondria Different-Phenotype (%),[5],5%
same,Population Mitotic Cells (%),[5],27%
same,Population Normal (%),[5],98%
same,Population Pyknosed Nuclei (%),[5],8%
same,Population Tubulin-Different-Phenotype (%),[5],34%
same,Total Cell Count,[5],139
same,Population Apoptotic (%),[6],48%
same,Population Fragmented Nuclei (%),[6],35%
same,Population Healthy Nuclei (%),[6],44%
same,Population Hoechst High Intensity Objects (%),[6],4%
same,Population Membrane Permeable-Phenotype (%),[6],6%
same,Population Mitochondria Different-Phenotype (%),[6],20%
same,Population Mitotic Cells (%),[6],51%
same,Population Normal (%),[6],95%
same,Population Pyknosed Nuclei (%),[6],20%
same,Population Tubulin-Different-Phenotype (%),[6],71%
same,Total Cell Count,[6],148
same,Population Apoptotic (%),[7],38%
same,Population Fragmented Nuclei (%),[7],26%
same,Population Healthy Nuclei (%),[7],52%
same,Population Hoechst High Intensity Objects (%),[7],2%
same,Population Membrane Permeable-Phenotype (%),[7],0%
same,Population Mitochondria Different-Phenotype (%),[7],26%
same,Population Mitotic Cells (%),[7],61%
same,Population Normal (%),[7],97%
same,Population Pyknosed Nuclei (%),[7],20%
same,Population Tubulin-Different-Phenotype (%),[7],67%
same,Total Cell Count,[7],179
same,Population Apoptotic (%),[8],41%
same,Population Fragmented Nuclei (%),[8],43%
same,Population Healthy Nuclei (%),[8],28%
same,Population Hoechst High Intensity Objects (%),[8],6%
same,Population Membrane Permeable-Phenotype (%),[8],17%
same,Population Mitochondria Different-Phenotype (%),[8],25%
same,Population Mitotic Cells (%),[8],58%
same,Population Normal (%),[8],93%
same,Population Pyknosed Nuclei (%),[8],27%
same,Population Tubulin-Different-Phenotype (%),[8],94%
same,Total Cell Count,[8],131
same,Population Apoptotic (%),[9],88%
same,Population Fragmented Nuclei (%),[9],16%
same,Population Healthy Nuclei (%),[9],77%
same,Population Hoechst High Intensity Objects (%),[9],2%
same,Population Membrane Permeable-Phenotype (%),[9],0%
same,Population Mitochondria Different-Phenotype (%),[9],7%
same,Population Mitotic Cells (%),[9],11%
same,Population Normal (%),[9],97%
same,Population Pyknosed Nuclei (%),[9],6%
same,Population Tubulin-Different-Phenotype (%),[9],37%
same,Total Cell Count,[9],147
same,Population Apoptotic (%),[10],69%
same,Population Fragmented Nuclei (%),[10],38%
same,Population Healthy Nuclei (%),[10],43%
same,Population Membrane Permeable-Phenotype (%),[10],6%
same,Population Mitochondria Different-Phenotype (%),[10],12%
same,Population Mitotic Cells (%),[10],30%
same,Population Pyknosed Nuclei (%),[10],17%
same,Population Tubulin-Different-Phenotype (%),[10],60%
same,Total Cell Count,[10],151
same,Population Apoptotic (%),[11],81%
same,Population Fragmented Nuclei (%),[11],32%
same,Population Healthy Nuclei (%),[11],53%
same,Population Hoechst High Intensity Objects (%),[11],2%
same,Population Membrane Permeable-Phenotype (%),[11],0%
same,Population Mitochondria Different-Phenotype (%),[11],32%
same,Population Mitotic Cells (%),[11],18%
same,Population Normal (%),[11],97%
same,Population Pyknosed Nuclei (%),[11],14%
same,Population Tubulin-Different-Phenotype (%),[11],78%
same,Total Cell Count,[11],187
same,Population Apoptotic (%),[12],36%
same,Population Fragmented Nuclei (%),[12],57%
same,Population Healthy Nuclei (%),[12],29%
same,Population Hoechst High Intensity Objects (%),[12],0%
same,Population Membrane Permeable-Phenotype (%),[12],11%
same,Population Mitochondria Different-Phenotype (%),[12],30%
same,Population Mitotic Cells (%),[12],63%
same,Population Normal (%),[12],100%
same,Population Pyknosed Nuclei (%),[12],13%
same,Population Tubulin-Different-Phenotype (%),[12],95%
same,Total Cell Count,[12],142
